pIC50, pKi: −log10 of the molar value. The source made the active and inactive calls. The rule behind the calls is not given here.
How the values were obtained:
[1] = target: hERG (KCNH2) (Homo sapiens, UniProt Q12809); assay: Inhibition of human ERG expressed in HEK-293 cells assessed as K+-selective outward current at 3 uM at -80 mV holding potential after 5 mins by voltage patch-clamp method; type: cell-based, HEK293; details: HEK-293 cells expressing human ERG
[2] = test system: Cavia porcellus; assay: Cardiotoxicity in anesthetized Hartley guinea pig assessed as prolongation of corrected QT interval up to cumulative dose of 10 mg/kg, iv by electrocardiographic analysis; type: toxicity, organism-based; parameters: dose 10 mg/kg, route intravenous; details: in vivo
Summary of the method: (§1)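 Anesthetized guinea pigs received cumulative i.v. doses of 0.1, 0.3, 1, 3 and 10 mg/kg, each as a 5 min infusion at 0, 20, 40, 60 and 80 min. QTc was recorded at each time point as percent change from each animal's baseline. Mean ± SEM, n = 3.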

[3] = Plasma concentration in Hartley guinea pig up to cumulative dose of 10 mg/kg, iv by LC-MS-MS analysis; type: ADME, organism-based, Cavia porcellus; parameters: dose 10 mg/kg, route intravenous; details: in vivo
Summary of the method: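 Plasma drug level was taken from the anesthetized guinea pig QTc study. Dosing was cumulative i.v. (0.1, 0.3, 1, 3, 10 mg/kg), each dose a 5 min infusion at 20 min intervals, up to 10 mg/kg.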

[4] = target: Voltage-gated inwardly rectifying potassium channel KCNH2 (Homo sapiens, UniProt Q12809); assay: Displacement of [3H]-astemizole from human ERG expressed in HEK293 cells after 1 hr by scintillation counting analysis; type: cell-based
Voltage-gated inwardly rectifying potassium channel KCNH2, sequence (Q12809 whole entry): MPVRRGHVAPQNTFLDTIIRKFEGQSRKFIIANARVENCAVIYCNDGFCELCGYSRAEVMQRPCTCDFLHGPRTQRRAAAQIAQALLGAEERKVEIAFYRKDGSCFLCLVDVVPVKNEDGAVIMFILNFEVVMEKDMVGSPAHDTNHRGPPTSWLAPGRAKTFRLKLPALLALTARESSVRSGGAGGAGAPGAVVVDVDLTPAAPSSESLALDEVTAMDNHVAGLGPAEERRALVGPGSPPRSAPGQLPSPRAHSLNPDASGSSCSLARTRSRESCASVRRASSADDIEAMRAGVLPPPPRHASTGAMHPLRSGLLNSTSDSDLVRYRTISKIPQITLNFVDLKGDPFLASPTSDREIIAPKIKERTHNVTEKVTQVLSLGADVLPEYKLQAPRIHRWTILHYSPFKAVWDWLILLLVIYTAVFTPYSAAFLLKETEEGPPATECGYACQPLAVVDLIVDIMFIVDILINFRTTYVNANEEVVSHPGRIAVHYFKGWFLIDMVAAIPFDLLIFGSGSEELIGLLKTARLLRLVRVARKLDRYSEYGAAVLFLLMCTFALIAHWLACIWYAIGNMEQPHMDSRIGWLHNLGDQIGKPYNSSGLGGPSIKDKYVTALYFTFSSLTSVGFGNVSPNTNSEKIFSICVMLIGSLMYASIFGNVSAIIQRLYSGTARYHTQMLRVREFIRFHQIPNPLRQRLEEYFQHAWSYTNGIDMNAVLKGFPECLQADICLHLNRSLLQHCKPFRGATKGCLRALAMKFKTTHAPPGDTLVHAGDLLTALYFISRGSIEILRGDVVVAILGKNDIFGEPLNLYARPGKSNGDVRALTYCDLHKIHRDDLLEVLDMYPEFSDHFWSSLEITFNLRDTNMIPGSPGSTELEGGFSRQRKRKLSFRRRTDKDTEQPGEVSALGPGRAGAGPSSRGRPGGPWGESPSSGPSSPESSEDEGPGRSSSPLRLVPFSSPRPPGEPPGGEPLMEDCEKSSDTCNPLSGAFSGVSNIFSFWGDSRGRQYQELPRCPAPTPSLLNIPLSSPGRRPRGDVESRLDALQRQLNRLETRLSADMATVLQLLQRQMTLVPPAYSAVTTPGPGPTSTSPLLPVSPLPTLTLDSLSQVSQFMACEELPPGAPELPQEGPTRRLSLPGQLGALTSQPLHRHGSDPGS

[5] = AUC (last) in rat at 10 mg/kg, po by LC-MS-MS analysis; type: ADME, organism-based; parameters: time 0 - last, dose 10 mg/kg, route oral; details: plasma
[6] = Cmax in mouse at 10 mg/kg, po by LC-MS-MS analysis; type: ADME, organism-based; parameters: dose 10 mg/kg, route oral; details: in vivo
[7] = AUC (last) in dog at 6.7 mg/kg, po by LC-MS-MS analysis; type: ADME, organism-based, Canis lupus familiaris; parameters: time 0 - last, dose 6.7 mg/kg, route oral; details: plasma
Summary of the method: (§2)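 Single oral dose of 6.7 mg/kg given to dogs as a suspension/solution in 0.5% methocel vehicle. AUC was taken to the last sampled time point.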

[8] = target: C-X-C chemokine receptor type 4 (Homo sapiens) (UniProt P61073); assay: Binding affinity against CXCR4 at 25 uM
C-X-C chemokine receptor type 4 (Homo sapiens), sequence (P61073 whole entry): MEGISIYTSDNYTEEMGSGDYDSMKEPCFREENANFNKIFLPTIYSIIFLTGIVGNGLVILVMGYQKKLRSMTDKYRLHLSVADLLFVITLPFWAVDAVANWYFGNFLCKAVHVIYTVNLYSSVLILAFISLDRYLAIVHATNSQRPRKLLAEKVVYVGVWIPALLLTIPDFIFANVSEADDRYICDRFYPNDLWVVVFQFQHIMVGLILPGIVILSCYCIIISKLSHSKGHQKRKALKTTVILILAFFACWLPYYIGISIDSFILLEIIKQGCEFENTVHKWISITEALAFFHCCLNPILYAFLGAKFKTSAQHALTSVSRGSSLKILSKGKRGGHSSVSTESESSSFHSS

[9] = test system: Mus musculus; assay: Antiasthamatic activity in ovalbumin-sensitized mouse model assessed as inhibition of airway eosinophil infiltration at 10 mg/kg, po bid; type: functional
[10] = Oral bioavailability in rat at 10 mg/kg by LC-MS-MS analysis; type: ADME, organism-based; details: in vivo
[11] = target: C-C chemokine receptor type 2 (Mus musculus, UniProt P51683); assay: Binding affinity to mouse CCR2
C-C chemokine receptor type 2, sequence (P51683 whole entry): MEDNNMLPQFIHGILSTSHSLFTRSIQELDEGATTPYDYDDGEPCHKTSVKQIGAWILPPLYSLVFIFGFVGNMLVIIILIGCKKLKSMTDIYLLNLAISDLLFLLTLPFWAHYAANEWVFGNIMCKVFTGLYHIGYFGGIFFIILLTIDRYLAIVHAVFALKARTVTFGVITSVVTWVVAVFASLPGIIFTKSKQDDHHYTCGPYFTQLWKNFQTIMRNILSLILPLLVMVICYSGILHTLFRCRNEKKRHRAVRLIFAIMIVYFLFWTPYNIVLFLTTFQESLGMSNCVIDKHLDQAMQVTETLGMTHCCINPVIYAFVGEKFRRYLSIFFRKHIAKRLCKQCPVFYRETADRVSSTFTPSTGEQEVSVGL

[12] = target: T1, C-X-C chemokine receptor type 1 (Homo sapiens) (UniProt P25024); assay: Binding affinity against CXCR1 at 25 uM
T1 sequence (whole entry): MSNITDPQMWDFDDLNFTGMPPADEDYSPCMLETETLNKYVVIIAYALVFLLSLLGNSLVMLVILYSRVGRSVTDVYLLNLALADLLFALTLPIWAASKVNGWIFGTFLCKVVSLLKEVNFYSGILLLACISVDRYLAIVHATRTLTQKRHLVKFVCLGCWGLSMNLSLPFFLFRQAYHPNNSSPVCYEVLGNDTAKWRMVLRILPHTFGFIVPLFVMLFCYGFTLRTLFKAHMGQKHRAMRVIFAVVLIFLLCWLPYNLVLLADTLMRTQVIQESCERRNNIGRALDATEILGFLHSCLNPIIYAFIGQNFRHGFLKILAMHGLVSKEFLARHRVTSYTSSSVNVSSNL

[13] = test system: Canis familiaris; assay: Toxicity in anesthetized dog assessed as effect on functional respiratory parameters up to 10 mg/kg, iv; type: organism-based, Canis lupus familiaris; parameters: dose 10 mg/kg, route intravenous; details: in vivo
[14] = target: T2, C-C chemokine receptor type 3 (Homo sapiens) (UniProt P51677); assay: Binding affinity against CCR3 at 25 uM
T2 sequence (whole entry): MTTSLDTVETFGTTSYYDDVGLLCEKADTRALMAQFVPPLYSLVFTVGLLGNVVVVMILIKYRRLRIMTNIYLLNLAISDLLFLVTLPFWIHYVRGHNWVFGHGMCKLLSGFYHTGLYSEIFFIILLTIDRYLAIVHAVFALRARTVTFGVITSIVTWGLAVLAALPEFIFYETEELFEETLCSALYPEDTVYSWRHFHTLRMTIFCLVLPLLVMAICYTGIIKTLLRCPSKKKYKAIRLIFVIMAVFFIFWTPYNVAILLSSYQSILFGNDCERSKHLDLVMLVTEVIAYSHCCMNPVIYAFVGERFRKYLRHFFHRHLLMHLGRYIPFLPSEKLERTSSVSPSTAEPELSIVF

[15] = target: C-C chemokine receptor type 5 (Homo sapiens) (UniProt P51681); assay: Binding affinity against CCR5 at 25 uM
C-C chemokine receptor type 5 (Homo sapiens), sequence (P51681 whole entry, looked up): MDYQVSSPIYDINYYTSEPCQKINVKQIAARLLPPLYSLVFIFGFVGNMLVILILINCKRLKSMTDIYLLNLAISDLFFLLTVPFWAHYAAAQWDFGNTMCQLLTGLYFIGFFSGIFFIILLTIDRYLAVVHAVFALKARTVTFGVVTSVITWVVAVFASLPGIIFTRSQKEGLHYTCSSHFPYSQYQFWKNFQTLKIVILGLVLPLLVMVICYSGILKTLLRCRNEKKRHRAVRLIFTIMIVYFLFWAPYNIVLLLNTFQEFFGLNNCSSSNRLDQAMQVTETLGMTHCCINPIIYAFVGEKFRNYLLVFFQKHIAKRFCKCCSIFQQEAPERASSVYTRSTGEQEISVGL

[16] = test system: Canis familiaris; assay: Cardiotoxicity in anesthetized dog assessed as effect on ECG morphology up to 10 mg/kg, iv; type: toxicity, organism-based, Canis lupus familiaris; parameters: dose 10 mg/kg, route intravenous; details: in vivo
[17] = AUC (last) in monkey at 7.2 mg/kg, po by LC-MS-MS analysis; type: ADME, organism-based, Macaca mulatta; parameters: time 0 - last, dose 7.2 mg/kg, route oral; details: rhesus monkey, plasma
[18] = Cmax in dog at 6.7 mg/kg, po by LC-MS-MS analysis; type: ADME, organism-based, Canis lupus familiaris; parameters: dose 6.7 mg/kg, route oral; details: in vivo; summary of the method: as §2
[19] = target: T3, C-C chemokine receptor type 4 (Homo sapiens) (UniProt P51679); assay: Binding affinity against CCR4 at 25 uM
T3 sequence (whole entry): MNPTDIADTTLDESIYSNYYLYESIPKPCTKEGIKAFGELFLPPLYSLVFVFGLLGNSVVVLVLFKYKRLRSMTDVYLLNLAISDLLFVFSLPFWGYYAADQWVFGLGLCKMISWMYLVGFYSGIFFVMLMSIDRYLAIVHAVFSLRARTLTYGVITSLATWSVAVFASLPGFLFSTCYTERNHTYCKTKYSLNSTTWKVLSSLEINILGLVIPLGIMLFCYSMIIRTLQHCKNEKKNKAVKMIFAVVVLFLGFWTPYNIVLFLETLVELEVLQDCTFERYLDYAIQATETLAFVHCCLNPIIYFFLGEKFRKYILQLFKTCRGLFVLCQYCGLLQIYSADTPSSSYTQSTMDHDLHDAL

[20] = target: T4, C-C chemokine receptor type 1 (Homo sapiens) (UniProt P32246); assay: Binding affinity against CCR1 at 25 uM
T4 sequence (whole entry): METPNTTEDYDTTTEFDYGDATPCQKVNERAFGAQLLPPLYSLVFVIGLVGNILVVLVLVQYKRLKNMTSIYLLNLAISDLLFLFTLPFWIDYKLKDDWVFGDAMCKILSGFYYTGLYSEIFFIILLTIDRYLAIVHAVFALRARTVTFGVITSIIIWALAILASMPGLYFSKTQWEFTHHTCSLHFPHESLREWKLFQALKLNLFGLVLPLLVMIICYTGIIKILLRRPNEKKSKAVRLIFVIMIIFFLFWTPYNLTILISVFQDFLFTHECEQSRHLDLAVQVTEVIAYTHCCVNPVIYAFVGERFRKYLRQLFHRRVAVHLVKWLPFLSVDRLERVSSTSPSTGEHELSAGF

[21] = Oral bioavailability in mouse at 10 mg/kg by LC-MS-MS analysis; type: ADME, organism-based; details: in vivo
[22] = test system: Mus musculus; assay: Inhibition of thioglycollate-induced peritonitis in po dosed human CCR2 knock-in/murine CCR2 knockout mouse assessed as inhibition of leukocytes, monocytes/macrophages and T-lymphocytes influx in to peritoneal cavity administered as bid; type: functional
[23] = target: T5, CX3C chemokine receptor 1 (Homo sapiens) (UniProt P49238); assay: Binding affinity against CX3CR1 at 25 uM
T5 sequence (whole entry): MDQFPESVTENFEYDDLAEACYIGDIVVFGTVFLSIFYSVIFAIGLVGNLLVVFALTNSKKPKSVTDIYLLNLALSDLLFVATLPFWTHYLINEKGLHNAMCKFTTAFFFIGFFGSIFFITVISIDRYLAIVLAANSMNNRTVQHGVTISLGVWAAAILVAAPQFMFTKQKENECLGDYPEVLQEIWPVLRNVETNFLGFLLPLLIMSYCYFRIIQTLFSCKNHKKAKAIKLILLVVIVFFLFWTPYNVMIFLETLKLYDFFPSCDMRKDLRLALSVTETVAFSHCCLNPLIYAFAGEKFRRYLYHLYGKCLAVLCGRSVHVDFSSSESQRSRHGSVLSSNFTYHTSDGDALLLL

[24] = Cmax in monkey at 7.2 mg/kg, po by LC-MS-MS analysis; type: ADME, organism-based, Macaca mulatta; parameters: dose 7.2 mg/kg, route oral; details: rhesus monkey, in vivo
[25] = Oral bioavailability in dog at 6.7 mg/kg by LC-MS-MS analysis; type: ADME, organism-based, Canis lupus familiaris; details: in vivo; summary of the method: as §2
[26] = Oral bioavailability in monkey at 7.2 mg/kg by LC-MS-MS analysis; type: ADME, organism-based, Macaca mulatta; details: rhesus monkey, in vivo
[27] = target: T6, C-X-C chemokine receptor type 2 (Homo sapiens) (UniProt P25025); assay: Binding affinity against CXCR2 at 25 uM
T6 sequence (whole entry): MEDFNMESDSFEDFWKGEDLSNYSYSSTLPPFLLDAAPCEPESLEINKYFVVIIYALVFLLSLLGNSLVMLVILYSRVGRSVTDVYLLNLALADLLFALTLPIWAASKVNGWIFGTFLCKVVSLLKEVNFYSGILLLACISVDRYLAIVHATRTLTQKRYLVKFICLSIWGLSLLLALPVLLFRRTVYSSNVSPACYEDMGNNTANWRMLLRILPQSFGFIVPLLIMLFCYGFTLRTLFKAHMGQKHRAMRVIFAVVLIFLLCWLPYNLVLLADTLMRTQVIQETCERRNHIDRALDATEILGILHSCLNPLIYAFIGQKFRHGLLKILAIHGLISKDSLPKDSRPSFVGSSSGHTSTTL

[28] = AUC (last) in mouse at 10 mg/kg, po by LC-MS-MS analysis; type: ADME, organism-based; parameters: time 0 - last, dose 10 mg/kg, route oral; details: plasma
[29] = test system: Canis familiaris; assay: Toxicity in anesthetized dog assessed as effect on cardiohemodynamic parameters up to 10 mg/kg, iv; type: organism-based, Canis lupus familiaris; parameters: dose 10 mg/kg, route intravenous; details: in vivo
[30] = test system: Canis familiaris; assay: Toxicity in anesthetized dog assessed as effect on electrophysiological parameters up to 10 mg/kg, iv; type: organism-based, Canis lupus familiaris; parameters: dose 10 mg/kg, route intravenous; details: in vivo
[31] = Cmax in rat at 10 mg/kg, po by LC-MS-MS analysis; type: ADME, organism-based; parameters: dose 10 mg/kg, route oral; details: in vivo
[32] = test system: Cavia porcellus; assay: Cardiotoxicity in iv dosed anesthetized-Hartley guinea pig assessed as prolongation of corrected QT interval by electrocardiographic analysis; type: toxicity, organism-based; details: in vivo; summary of the method: as §1
[33] = test system: Cavia porcellus; assay: Cardiotoxicity in anesthetized-Hartley guinea pig assessed as prolongation of corrected QT interval up to cumulative dose of 10 mg/kg, iv by electrocardiographic analysis; type: toxicity, organism-based; parameters: dose 10 mg/kg, route intravenous; details: in vivo; summary of the method: as §1

hERG (KCNH2), sequence (Q12809 whole entry): as the sequence (Q12809 whole entry) above

CC(C)Oc1ncc([C@]2(O)CC[C@H](N3CC(NC(=O)CNC(=O)c4cccc(C(F)(F)F)c4)C3)CC2)s1
inhibition at 5 min, 3 µM [1]: 49%
Activity [2]: Non-toxic
concentration [3]: 3 µM
pIC50 [4]: 4.55

O=C(CNC(=O)c1cccc(C(F)(F)F)c1)NC1CN([C@H]2CC[C@@](O)(c3cncs3)CC2)C1 [JNJ-41443532]
Activity [2]: Non-toxic
AUC(0-t) [5]: 416 ng·h/mL
Cmax [6]: 74 ng/mL
AUC(0-t) [7]: 5890 ng·h/mL
inhibition [8]: inactive
inhibition in vivo at 10 mg/kg [9]: 89%
bioavailability [10]: 15.3%
pKi [11]: 5.02
inhibition [12]: inactive
Activity [13]: Non-toxic
inhibition [14]: inactive
inhibition [15]: inactive
Activity [16]: Non-toxic
AUC(0-t) [17]: 3060 ng·h/mL
concentration [3]: 26 µM
Cmax [18]: 1620 ng/mL
inhibition [19]: inactive
inhibition [20]: inactive
bioavailability [21]: 19%
ED50 [22]: 3 mg/kg
inhibition [22]: Dose-dependent effect
inhibition [23]: inactive
Cmax [24]: 740 ng/mL
bioavailability [25]: 70.2%
bioavailability [26]: 25.4%
inhibition [27]: inactive
AUC(0-t) [28]: 204 ng·h/mL
Activity [29]: Non-toxic
Activity [30]: Non-toxic
Cmax [31]: 100 ng/mL

COc1ccc([C@]2(O)CC[C@H](N3CC(NC(=O)CNC(=O)c4cccc(C(F)(F)F)c4)C3)CC2)cn1
Activity [32]: Dose-dependent effect
Activity [33]: 6%

Cc1cnc([C@]2(O)CC[C@H](N3CC(NC(=O)CNC(=O)c4cccc(C(F)(F)F)c4)C3)CC2)s1
Activity [33]: 15%

CC(C)c1ncc([C@]2(O)CC[C@H](N3CC(NC(=O)CNC(=O)c4cccc(C(F)(F)F)c4)C3)CC2)s1
inhibition at 5 min, 3 µM [1]: 35%
Activity [2]: Non-toxic
concentration [3]: 10 µM
pIC50 [4]: < 4.30

COc1ccc([C@]2(O)CC[C@H](N3CC(NC(=O)CNC(=O)c4cccc(C(F)(F)F)c4)C3)CC2)nc1
inhibition at 5 min, 3 µM [1]: 30%
pIC50 [4]: 4.60

CSc1ncc([C@]2(O)CC[C@H](N3CC(NC(=O)CNC(=O)c4cccc(C(F)(F)F)c4)C3)CC2)s1
inhibition at 5 min, 3 µM [1]: 77%
pIC50 [4]: 5.22

Cc1ccc([C@]2(O)CC[C@H](N3CC(NC(=O)CNC(=O)c4cccc(C(F)(F)F)c4)C3)CC2)cn1
Activity [32]: Dose-dependent effect
Activity [33]: 13%

— ChEMBL document CHEMBL2203263, “Discovery of a 4-Azetidinyl-1-thiazoyl-cyclohexane CCR2 Antagonist as a Development Candidate” (ACS Med Chem Lett, 2012)
